Measurements as given in ChEMBL document CHEMBL1134859, “Rapid synthesis of triazine inhibitors of inosine monophosphate dehydrogenase” (Bioorg Med Chem Lett, 2002).

Key:
CCRF-CEM = experiment: Inhibitory activity against human T-lymphoblast CEM cell line using T cell proliferation assay; assay type: functional, cell-based
Method in brief: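 Human T-lymphoblast CEM cells were grown in RPMI 1640 with 10% heat-inactivated FBS and penicillin/streptomycin, then seeded at 3000 cells/well in 0.5% DMSO. Compounds were tested in triplicate from a 10 uM final top concentration in 3-fold serial dilutions. Cells were kept 72 h in humidified 5% CO2.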

[1] = molecular target: Inosine-5'-monophosphate dehydrogenase 2 (Homo sapiens, UniProt P12268); experiment: Inhibition of human Inosine-5'-monophosphate dehydrogenase 2

Row | Structure (SMILES) | IC50 (CCRF-CEM) [nM] | IC50 [1] [nM]
1 | CNc1nc(Nc2ccc(-c3cnco3)c(OC)c2)nc(N2CCC[C@H]2CO)n1 | > 1000 | 130
2 | COc1cc(Nc2nc(-c3ccccc3)nc(N3CCN(C)CC3)n2)ccc1-c1cnco1 | > 1000 | 330
3 | COc1cc(Nc2nc(O)nc(-c3ccccc3)n2)ccc1-c1cnco1 | 5900 | 18
4 | COc1cc(Nc2nc(NCCc3cccnc3)nc(-c3ccccc3)n2)ccc1-c1cnco1 | 2400 | 58
5 | CNc1nc(Nc2ccc(-c3cnco3)c(OC)c2)nc(N2CCOCC2)n1 | > 1000 | 160
6 | CNc1nc(Nc2ccc(-c3cnco3)c(OC)c2)nc(-c2ccccc2)n1 | > 1000 | 76
7 | COc1cc(Nc2nc(NCCC(=O)O)nc(-c3ccccc3)n2)ccc1-c1cnco1 | > 1000 | 130
8 | COc1cc(Nc2nc(NCc3ccccc3)nc(-c3ccccc3)n2)ccc1-c1cnco1 | > 1000 | 410
9 | COc1cc(Nc2nc(NCC(=O)O)nc(-c3ccccc3)n2)ccc1-c1cnco1 | > 1000 | 250
10 | CNc1nc(Nc2ccc(-c3cnco3)c(OC)c2)nc(-c2ccco2)n1 | > 1000 | 57
11 | CNc1nc(Nc2ccc(-c3cnco3)c(OC)c2)nc(N2CCC[C@@H]2CO)n1 | > 1000 | 720
12 | COc1cc(Nc2nc(-c3ccccc3)nc(N3CCOCC3)n2)ccc1-c1cnco1 | > 1000 | 190
13 | COc1cc(Nc2nc(-c3ccccc3)nc(N(C)C)n2)ccc1-c1cnco1 | > 1000 | 270
14 | CNc1nc(Nc2ccc(-c3cnco3)c(OC)c2)nc(N2CCC[C@H]2COC)n1 | > 1000 | 390
15 | COc1c(C)c2c(c(O)c1C/C=C(\C)CCC(=O)O)C(=O)OC2 [MYCOPHENOLIC ACID] | 390 | –

Results, then the molecule that gave them:

Row | IC50 (CCRF-CEM) [nM] | IC50 [1] [nM] | Structure (SMILES)
16 | > 1000 | 620 | CNc1nc(NC)nc(Nc2ccc(-c3cnco3)c(OC)c2)n1
17 | > 1000 | 160 | COc1cc(Nc2nc(-c3ccccc3)nc(N3CCN(C=O)CC3)n2)ccc1-c1cnco1
18 | > 1000 | 170 | CNc1nc(Nc2ccc(-c3cnco3)c(OC)c2)nc(-c2ccc(C)cc2)n1
19 | > 1000 | – | COc1cc(Nc2nc(N)n(-c3ccccc3)n2)ccc1-c1cnco1
20 | > 1000 | 290 | COC[C@@H]1CCCN1c1nc(Nc2ccc(-c3cnco3)c(OC)c2)nc(-c2ccccc2)n1
21 | > 1000 | 32 | COc1cc(Nc2nc(OCc3ccccc3)nc(-c3ccccc3)n2)ccc1-c1cnco1
22 | > 1000 | 78 | COc1cc(Nc2nc(NCCCC(=O)O)nc(-c3ccccc3)n2)ccc1-c1cnco1
23 | > 1000 | 78 | COc1cc(Nc2nc(-c3ccccc3)nc(N3CCC[C@@H]3CO)n2)ccc1-c1cnco1
24 | > 1000 | 310 | CNc1nc(Nc2ccc(-c3cnco3)c(OC)c2)nc(-c2ccccc2C)n1
25 | > 1000 | 41 | COc1nc(Nc2ccc(-c3cnco3)c(OC)c2)nc(-c2ccccc2)n1
26 | 3500 | 45 | COc1cc(Nc2nncc(-c3ccccc3)n2)ccc1-c1cnco1
27 | > 1000 | > 1000 | COc1cc(Nc2nc(NCCc3ccccc3)nc(-c3ccccc3)n2)ccc1-c1cnco1
28 | > 1000 | 72 | COc1cc(Nc2nc(-c3ccccc3)nc(N3CCC[C@H]3CO)n2)ccc1-c1cnco1
29 | > 1000 | 54 | COc1cc(Nc2nc(N)nc(-c3ccccc3)n2)ccc1-c1cnco1
30 | > 1000 | 130 | CNc1nc(Nc2ccc(-c3cnco3)c(OC)c2)nc(-c2cccc(C)c2)n1
